RAD52 inh = RAD52 (human) annealing inhibition | P43351 | recombinant RAD52 DNA annealing, FRET fluorescence | inhibition, % at 18.7 µM | 0.46% of 360,000 active | AID 651710;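 active = every replicate showing at least 50% inhibition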
Target sequence (P43351 whole entry, looked up): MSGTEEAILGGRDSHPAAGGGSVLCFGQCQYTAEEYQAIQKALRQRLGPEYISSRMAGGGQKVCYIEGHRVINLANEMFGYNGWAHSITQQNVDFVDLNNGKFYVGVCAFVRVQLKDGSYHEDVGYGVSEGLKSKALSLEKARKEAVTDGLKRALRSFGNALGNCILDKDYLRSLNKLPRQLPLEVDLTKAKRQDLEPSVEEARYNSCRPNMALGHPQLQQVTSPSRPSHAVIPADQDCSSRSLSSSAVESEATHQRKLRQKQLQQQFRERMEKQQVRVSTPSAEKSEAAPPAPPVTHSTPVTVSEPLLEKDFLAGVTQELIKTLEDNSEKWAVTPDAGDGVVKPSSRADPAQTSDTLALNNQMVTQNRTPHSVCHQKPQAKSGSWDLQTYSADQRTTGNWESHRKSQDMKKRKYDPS
S100A4 inh HTS = S100A4-myosin IIA interaction inhibition; S100A4/TAMRA-MyoIIA peptide fluorescence polarization; inhibition, % at 10.7 µM; 0.14% of 360,000 active;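 active = mean inhibition of at least 70% across replicates, with every replicate also reaching that level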
Target sequence (P26447 whole entry, looked up): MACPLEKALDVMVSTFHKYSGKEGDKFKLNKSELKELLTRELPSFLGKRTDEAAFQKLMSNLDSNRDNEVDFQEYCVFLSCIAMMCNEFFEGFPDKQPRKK
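incubation = readout 5 min after mixing, signal stable up to 60 min | system = S100A4 monomer protein | buffer or medium = HEPES pH 7.2 with CaCl2, KCl, NaCl, DTT, Triton | benchmarks = neutral control DMSO, positive control TFP | also added = fluorescent myosin IIA peptide, 5 nM | compound dosing = one concentration per compound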
INS-1E GSIS act = GLuc luminescence reporter in INS-1E cells, primary screen for activators of glucose-dependent secretion of insulin. INS-1E GLuc reporter insulin secretion, 2-3 h. activation, % at 16.6 µM. 0.61% of 370,000 active;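 active = lowest replicate activation of at least 40%, so every replicate reaches that level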;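 also: 0% = median of neutral control wells and 100% = median of IBMX positive control wells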
RAD54 inh = inhibitors of human RAD54 branch migration. Q92698. RAD54 Holliday junction branch migration, FAM/BHQ fluorescence. inhibition, % at 10.4 µM. 0.14% of 360,000 active;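 active = mean normalized replicate activity at least 40 and at least half of replicates scoring 40 or more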;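 also: 0% = median of neutral control wells and 100% = median of positive control wells; inhibitors cause a drop in the FAM fluorescence signal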
AF4-AF9 inh = inhibitors of human MLL-AF4/AF9 interaction; 0.47% of 350,000 active; inhibition, % at 10 µM; P42568; AlphaScreen, biotin-AF4 peptide binding to FLAG-AF9;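 active = every replicate reaching a set inhibition limit, whatever the replicate mean, cut at about 25% in these data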;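 also: 0% = plate neutral control median and 100% = total signal loss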
Active calls of the source: *; nt = not tested or not shown; ! = not confirmed by another sample. The list is not random: actives were taken first. Their share in the collection is about 1.3%.

SMILES	RAD52 inh	S100A4 inh HTS	INS-1E GSIS act	RAD54 inh	AF4-AF9 inh
COc1ccc2c3c(n(C)c2c1)[C@@H](CO)N(Cc1ccc(F)cc1)CC31CN(CC2CC2)C1	16	5	-22	nt	6
NS(=O)(=O)c1ccc(CCNc2nc3c(-c4cccc(F)c4)nnn3c3ccccc23)cc1	nt	nt	59*	-8	nt
COC(=O)c1sc(NC(=O)c2cccc([N+](=O)[O-])c2)c(C(N)=O)c1C	nt	nt	78*	-12	nt
C#CCOCCOCCOCCNc1nc(N2CCN(C(=O)[C@H]([C@@H](C)CC)n3cc(CCC(=O)O)nn3)CC2)nc(N2CCN(C(=O)[C@H](CCCCN)n3cc(CCCC)nn3)CC2)n1	12	-1	-8	-8	-4
Cn1sc2ccccc2c1=O	-4	-6	12	4	-1
O=C(NC[C@@H]1CC[C@@H]2[C@@H](CN2S(=O)(=O)c2ccccc2[N+](=O)[O-])O1)C1CCOCC1	24	-4	nt	nt	28*
O=C(NCC[C@@H]1CC[C@H](NC(=O)c2cccnc2)[C@H](CO)O1)Nc1ccc(C(F)(F)F)cc1	-4	-3	-2	6	13
COc1ccc2c3c(n(C)c2c1)[C@@H](CO)N(C(=O)C1CCC1)CC31CCN(Cc2cccc(F)c2)CC1	10	-31	-19	nt	29*
CCCN1CCC2(CC1)NC(C(=O)O)Cc1c2[nH]c2ccccc12 (centres undefined)	nt	nt	nt	-3	nt
Cn1c(=O)[nH]c(=O)c2c1nc(N1CCNCC1)n2Cc1ccccc1	-23	-3	17	6	2
C/C=C/c1ccc([C@H]2[C@@H](CO)N(Cc3ccccc3)[C@H]2CNC(=O)C2CC2)cc1	nt	nt	0	nt	nt
CCOc1ccc(C(C(=O)NCC2CCCO2)N(C(=O)c2snc(C(N)=O)c2N)c2ccc3c(c2)OCCO3)cc1 (centres undefined)	-3	8	-6	3	27*
C[C@@H]1CN([C@@H](C)CO)C(=O)Cc2cc(NC(=O)Nc3ccc(C(F)(F)F)cc3)ccc2O[C@H]1CN(C)S(=O)(=O)c1ccc(F)cc1	nt	nt	8	nt	nt
FC(F)(F)c1nc(SCc2ccc(Cl)cc2Cl)n[nH]1	-16	8	nt	nt	-1
CCOc1ncccc1C(=O)NCc1ccc(C)cc1	-13	-14	45*	7	-6
CCCCOC(=O)c1nc(Cl)c(Cl)c(N)c1Cl	-27	1	3	-8	3
Cc1ccccc1-c1ccc(C2[C@@H]3CN(C(=O)C4CC4)C[C@H]2N3)cc1 (some centres undefined)	84*!	8	-21	nt	-13
Cc1ccc(S(=O)(=O)NC[C@@H]2CC[C@H]3[C@H](CN3Cc3ccccc3C(=O)O)O2)cc1	8	-1	nt	nt	-10
CN(c1ccc(Cl)cc1)c1cc2c(c3c1ccn3C)C1CCC2C1 (centres undefined)	-3	-3	nt	-5	10
Cc1ccc(-c2ccc([C@H]3[C@H](CO)N4CCCCN(S(=O)(=O)c5cccc(C)c5)C[C@@H]34)cc2)cc1	50*	9	nt	2	0
Cc1nn(-c2ccccc2)c(Cl)c1/C=N/O	-1	-8	13	nt	-1
CCc1ccc(NC(=O)C2=CC=CN3CCS(=O)(=O)N=C23)cc1	-13	0	20	-7	0
CC1=NN(c2ccccc2)C(=O)/C1=C\C=C1/N(C)c2ccccc2C1(C)C	-13	-23	-1	nt	36*
Cc1ccc(S(=O)(=O)N2C[C@H](O)COC[C@@H]3O[C@H](CC(=O)NCC4CCCCC4)CC[C@H]32)cc1	54*	15	-6	3	11
Cc1noc(C)c1S(=O)(=O)N(C)C[C@H]1Oc2ccc(NC(=O)C3CC3)cc2CC(=O)N([C@@H](C)CO)C[C@@H]1C	1	-3	17	4	0
SMILES	RAD52 inh	S100A4 inh HTS	INS-1E GSIS act	RAD54 inh	AF4-AF9 inh
COc1cccc(NC(=O)N2C[C@H](O)COC[C@H]3O[C@H](CC(=O)N(C)C)CC[C@@H]32)c1	1	7	13	-10	-4
CN(C)C(=O)c1ccc(-c2ccccc2[C@@H]2[C@@H](CO)N(C(=O)C3CCCC3)[C@H]2C#N)cc1	58*	7	22	nt	-2
CC(C)COc1ccc(Br)cc1CNC(C)(C)C	-5	2	51*	nt	1
CO[C@H]1CC[C@@H]2CCN(C)C(=O)[C@@H](C)[C@H](OC)CN(C)C(=O)c3cccc(C#N)c3OC[C@H]1O2	2	-3	10	3	-4
CCN(CC(=O)Nc1ccccc1OC)C(=O)C1CCCC1	1	-1	68*	4	0
CC(=O)N1/C(=C/c2ccc(N(C)C)cc2)C(=O)c2ccccc21	-43	-30	4	nt	44*
O=C(CSc1ncc(-c2ccc(F)cc2)n1Cc1ccco1)Nc1ccc2c(c1)OCO2	nt	nt	-13	-6	nt
C[C@@H](NC(=O)C[C@H]1CC[C@H]2[C@@H](COC[C@@H](O)CN2C(=O)Nc2cccc(F)c2)O1)c1ccccc1	8	-8	6	3	-2
CCCNC(=O)Nc1ccc2c(c1)OC[C@H](C)N(S(C)(=O)=O)C[C@@H](C)[C@@H](OC)CN(C)C2=O	-13	-31	-4	nt	-8
Cc1ccc2c(Cl)c(C)c(N3CCCCC3)nc2n1	nt	nt	53*	nt	nt
CCCCC1Cc2[nH]c(=S)[nH]c(=O)c2C(C(C)C)O1 (centres undefined)	-16	-4	42*	nt	-3
O=C(NC1CCCCC1)C1CCN(c2ncccn2)CC1	-2	-2	-8	4	-7
CN(Cc1cccc(C(F)(F)F)c1)C(=O)C1CCC(=O)N(CC2CCCCC2)C1 (centres undefined)	-7	-2	-28	-22	3
CCCC(=O)Nc1ccc2c(c1)C(=O)N(C)[C@@H]1CC[C@@H](CC(=O)NCC3CC3)O[C@H]1CO2	0	10	10	2	-3
C[C@@H]1CN([C@H](C)CO)C(=O)c2cc(NC(=O)Nc3cccc4ccccc34)ccc2O[C@@H]1CN(C)C(=O)Nc1ccc2c(c1)OCO2	13	1	15	3	-2
CCc1ccc(S(=O)(=O)/N=C2\C=C(Nc3ccc(C(=O)O)cc3)C(=O)c3ccccc32)cc1	2	-1	-23	2	28*
CC(C)NC(=O)Nc1cccc2c1O[C@H](CN(C)CC1CCCCC1)[C@@H](C)CN([C@H](C)CO)C2=O	7	1	-1	-2	2
C[C@@H]1CCCCO[C@@H](CN(C)Cc2ccccc2)[C@@H](C)CN([C@H](C)CO)C(=O)c2cc(NC(=O)c3ccncc3)ccc2O1	5	-8	7	7	-3
CC(C)NC(=O)Nc1ccc2c(c1)C(=O)N([C@@H](C)CO)C[C@H](C)[C@H](CN(C)CC1CCCCC1)OCCCC[C@H](C)O2	16	16	26	9	-1
Cn1c(N)c(C(c2ccccc2)c2c(N)n(C)c(=O)n(C)c2=O)c(=O)n(C)c1=O	nt	nt	41*	nt	nt
O=C(Cc1cccnc1)N1CC(=O)N2[C@H](CO)[C@@H](c3ccc(C4=CCCC4)cc3)[C@@H]2C1	7	-4	10	nt	-2
COc1cccc(-c2ccc3c(c2)[C@@H]2[C@@H](CCN2S(=O)(=O)c2cn(C)cn2)[C@H](CO)N3)c1	nt	nt	-25	4	nt
COc1ccccc1-c1ccccc1[C@H]1[C@H](C#N)N(C(=O)CN(C)C)[C@H]1CO	2	-4	-10	nt	-1
CN(C)c1ccc(C(c2ccc(N(C)C)cc2)c2ccc([N+](=O)[O-])cc2)cc1	6	-3	nt	-1	27*
CCOC(=O)C1CCN(C2=C(NS(=O)(=O)c3ccc(Br)cc3)C(=O)c3ccccc3C2=O)CC1	-6	0	5	-4	39*

High-throughput results: PubChem, Broad Institute
